Results from different studies.
Lines come from different studies, so protocols differ.
Target: Serine/threonine-protein kinase Nek6 (NEK6, Homo sapiens, UniProt Q9HC98)

| SMILES | assay | setting | quantity | value |
| --- | --- | --- | --- | --- |
| CN1CC(Oc2cnc(C#N)cc2-c2ccn3nc(NC(=O)C4CC4)cc3c2)C1 | enzyme activity, inhibitor | 1 µM | inhibition | 2% |
| CN(c1ncccc1CNc1nc(Nc2ccc3c(c2)CC(=O)N3)ncc1C(F)(F)F)S(C)(=O)=O | enzyme activity, inhibitor | 1 µM | inhibition | 11.8% |
| CCCS(=O)(=O)Nc1ccc(F)c(C(=O)c2c[nH]c3ncc(-c4ccc(Cl)cc4)cc23)c1F | enzyme activity, inhibitor | 1 µM | inhibition | < 10% |
| CCCCN(CCCC)C(=O)CN1C[C@H](c2cc(OC)c3c(c2)OCO3)[C@@H](C(=O)O)[C@@H]1CC(C)(C)CCC | cell-free assay, competition with immobilised ligand | 1 µM | remaining binding | 100% |
| Cc1cc(NC(=O)c2cccc3cc(-c4cccc5[nH]nc(N)c45)ccc23)ccc1F | enzyme activity, inhibitor | 0.1 µM | activity vs control | 99% |
| C[C@H](NC(=O)c1cnc2n1[C@](C)(Cc1ccc(C#N)cc1)C(=O)N2c1cc(Cl)c(F)c(Cl)c1)C(=O)NC1(c2ccccn2)CC1 | cell-free assay, competition with immobilised ligand | 1 µM | remaining binding | 100% |
| O=C1Nc2ccc(Cl)cc2C1=Cc1cc(Cl)c(O)c(Cl)c1 | cell-free assay | 0.5 µM | remaining signal | 104% |
| CO[C@@H](C)c1c(Nc2ccc([C@H](N(C)C(=O)C3CCS(=O)(=O)CC3)C(F)(F)F)cc2)cnc2cc(Cl)nn12 | cell-free assay, competition with immobilised ligand | 1 µM | remaining binding | 97% |
| COc1cc2ncnc(Nc3ccc(Oc4ccccc4)c(C)c3C)c2cc1OC | enzyme activity, inhibitor | 1 µM | inhibition | 8% |
| CNC(=O)c1cc(Oc2ccc(NC(=O)Nc3ccc(Cl)c(C(F)(F)F)c3)cc2)ccn1 | enzyme activity, inhibitor | 10 µM | inhibition | -16% |
| FC(F)(F)Oc1cccc(-c2cnc3ccc(-c4ccncc4)nn23)c1 | enzyme activity, inhibitor, radiometric | 1 µM | activity vs control | 92% |
| CCN(CC)CCNC(=O)c1c(C)[nH]c(/C=C2\C(=O)Nc3ccc(F)cc32)c1C | enzyme activity, inhibitor | 10 µM | inhibition | -9% |
| Cc1cc(-n2nc(Cc3cc(F)cc(C(F)(F)F)c3)nc2C)ccc1C(N)=O | cell-free assay, competition with immobilised ligand | 1 µM | remaining binding | 95% |
| CC/C(=N\NC(=O)NCc1cccc(O)c1)c1ccc(O)c(C)c1O | enzyme activity, inhibitor | 0.1 µM | inhibition | 0.2% |
